From ChEMBL document CHEMBL3612002, “Identification of A Novel Small-Molecule Binding Site of the Fat Mass and Obesity Associated Protein (FTO)” (J Med Chem, 2015) come the findings set out here.

For data set [1], the target named is T1, Alpha-ketoglutarate-dependent dioxygenase FTO (Homo sapiens, UniProt Q9C0B1). The experiment in a line: Inhibition of FTO (unknown origin) (31 to 505 residues) expressed in Escherichia coli BL21 (DE3) cells assessed as reduction in 3-meT substrate demethylation by measuring demethylation ratio at 80 uM incubated for 17 hrs at 16 degC by HPLC method. Further details: scale not given: the % may be the effect or the level left. In short, it runs like this:
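Preliminary screen with FTO and 3meT substrate (0.1 mg/mL stock) in MES, FeSO4, αKG and L-ascorbate; inhibitor added from a 4 mM DMSO stock, with DMSO alone as control. Incubated 17 h at 16 °C, centrifuged, then analysed by C18 reverse-phase HPLC (water/methanol gradient). Demethylated fraction of substrate reported.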
Target sequence in this assay (Q9C0B1 whole entry, looked up, the tested form may be a part): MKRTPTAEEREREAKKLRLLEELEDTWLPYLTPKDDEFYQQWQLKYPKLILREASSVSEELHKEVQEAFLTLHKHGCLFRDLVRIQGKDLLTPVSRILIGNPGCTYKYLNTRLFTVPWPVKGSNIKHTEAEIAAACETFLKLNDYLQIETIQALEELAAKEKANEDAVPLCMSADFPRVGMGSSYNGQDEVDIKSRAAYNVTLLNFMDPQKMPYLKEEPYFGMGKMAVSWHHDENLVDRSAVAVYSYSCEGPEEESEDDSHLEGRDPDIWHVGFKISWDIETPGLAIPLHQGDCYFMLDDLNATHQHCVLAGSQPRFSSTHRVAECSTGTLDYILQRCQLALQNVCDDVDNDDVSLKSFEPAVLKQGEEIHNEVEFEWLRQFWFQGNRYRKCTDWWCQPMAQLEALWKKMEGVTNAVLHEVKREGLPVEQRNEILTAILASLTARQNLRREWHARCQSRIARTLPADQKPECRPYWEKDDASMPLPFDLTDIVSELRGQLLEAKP

Data set [2] addresses T1, Alpha-ketoglutarate-dependent dioxygenase FTO. To be noted: 3T3-L1, 10 uM.
Target sequence in this assay (Q9C0B1 whole entry, looked up, the tested form may be a part): as above
In data set [3] the test system is Alpha-ketoglutarate-dependent dioxygenase FTO (Homo sapiens), Q9C0B1 [R96Q]. To be noted: 3T3-L1, 10 uM.
The nature of data set [4]: Cytotoxicity against mouse 3T3L1 cells assessed as effect on cell morphology at 1 to 20 uM incubated for 8 days. The format is cell-based. To be noted: 3t3-l1, 192 h. In a few lines: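 3T3-L1 preadipocytes were exposed to 1, 10 or 20 μM for 8 days. Cell health was judged from morphology.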
In data set [5] the target is Alpha-ketoglutarate-dependent dioxygenase FTO (Mus musculus) (UniProt Q8BGW1). The experiment in a line: Inhibition of FTO in mouse 3T3L1 cells increase in […] m6A modified mRNA levels at 10 uM incubated for 48 hrs by dot blot method. To be noted: 3T3-L1. The format is cell-based. In a few lines: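 3T3-L1 preadipocytes stably transfected with empty pcDNA3.1, WT-FTO or R96Q-FTO were grown in high-glucose DMEM/10% FBS. Post-confluent cells were differentiated 48 h with insulin, dexamethasone and IBMX, then given 10 μM compound plus insulin for 48 h. mRNA m6A was quantified as relative integrated optical density; mean ± SEM, n = 4.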

In data set [6] the target is T1, Alpha-ketoglutarate-dependent dioxygenase FTO. The experiment in a line: biochemical.
Target sequence in this assay (Q9C0B1 whole entry, the tested form may be a part): as the sequence (Q9C0B1 whole entry, looked up, the tested form may be a part) above
For data set [7] the target is unchanged. Put plainly: Binding affinity to FTO (unknown origin) (31 to 505 residues) expressed in Escherichia coli BL21 (DE3) by ITC method. In a few lines: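 ITC at 25 °C. Cell contained 140 μM FTO (residues 31–505, His/Ni-resin and ion-exchange purified from E. coli BL21(DE3) after IPTG induction) in 25 mM HEPES pH 7.5, 100 mM NaCl, 10 mM β-mercaptoethanol, 10% DMSO. Titrant was the same buffer with 1.5 mM ligand, given as one 0.4 μL then 2.0 μL injections every 150 s at 750 rpm. Buffer-only dilution heats subtracted before fitting Kd.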
Target sequence in this assay (Q9C0B1 whole entry, the tested form may be a part): as the sequence (Q9C0B1 whole entry, looked up, the tested form may be a part) above

Data set [8] shares this target. To be noted: BL21-DE3, 80 uM.
Target sequence in this assay (Q9C0B1 whole entry, looked up, the tested form may be a part): as above

The source made the active and inactive calls. No cut-off for these calls is given here.

Sequence of Alpha-ketoglutarate-dependent dioxygenase FTO (Mus musculus) (Q8BGW1 whole entry): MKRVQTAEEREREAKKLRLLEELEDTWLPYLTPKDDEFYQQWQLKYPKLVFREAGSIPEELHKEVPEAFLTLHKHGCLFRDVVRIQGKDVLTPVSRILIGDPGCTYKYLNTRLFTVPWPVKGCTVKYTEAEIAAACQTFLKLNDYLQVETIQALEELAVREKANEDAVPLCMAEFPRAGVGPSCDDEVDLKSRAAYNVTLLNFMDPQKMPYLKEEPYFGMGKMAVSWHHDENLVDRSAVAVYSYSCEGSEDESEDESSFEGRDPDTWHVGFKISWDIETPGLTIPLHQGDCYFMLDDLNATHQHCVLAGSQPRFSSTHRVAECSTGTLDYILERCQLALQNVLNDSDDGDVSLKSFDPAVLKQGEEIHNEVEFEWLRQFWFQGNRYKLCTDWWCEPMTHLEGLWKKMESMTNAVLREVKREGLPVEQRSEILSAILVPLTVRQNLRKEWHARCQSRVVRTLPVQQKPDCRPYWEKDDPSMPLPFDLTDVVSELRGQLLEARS
Sequence of Alpha-ketoglutarate-dependent dioxygenase FTO (Homo sapiens), Q9C0B1 [R96Q] (Q9C0B1 whole entry R96Q): as the sequence (Q9C0B1 whole entry, looked up, the tested form may be a part) above, with R96Q counted along it

In the case of `CCCCc1ccc(C2(C(=O)Nc3cc(Cl)c(O)cc3O)CCC2)cc1`, in data set [1], the Activity was determined as 22.2%.

For `O=C(Nc1cc(Cl)c(O)cc1O)C1(c2cc(C(F)(F)F)cc(C(F)(F)F)c2)CCC1`, in data set [1], the Activity turned out to be 61.9%.

For `O=C(Nc1cc(Cl)c(O)cc1O)C1(c2ccc([N+](=O)[O-])cc2[N+](=O)[O-])CCC1`, the Activity in data set [1] came to 26.1%.

Regarding `O=C(Nc1cc(Cl)c(O)cc1O)C1(c2cccc(Cl)c2)CCC1`, the Activity in data set [1] was determined as 16.9%.

Take `O=C(Nc1cc(Cl)c(O)cc1O)C1(c2ccc(Br)cc2)CCC1`: the Activity in data set [1] was 31.3%.

Turning to `O=C(Nc1cc(Cl)c(O)cc1O)C1(c2c(Cl)cccc2Cl)CCC1`, the Activity in data set [1] amounted to 15.4%.

For `O=C(Nc1cc(Cl)c(O)cc1O)C1(c2ccc([N+](=O)[O-])cc2)CCC1`, the Activity in data set [1] turned out to be 46.9%.

For `O=C(Nc1cc(Cl)c(O)cc1O)C1(c2c(F)cccc2F)CCC1`, the Activity in data set [1] is 15.2%.

As for `O=C(Nc1cc(Cl)c(O)cc1O)C1(c2cccc3ccccc23)CCC1`, the Activity in data set [1] stood at 39%.

As for `O=C(Nc1cc(Cl)c(O)cc1O)C1(c2ccccc2)CCC1`, the inhibition entry in data set [2], in data set [3] and in data set [5] was “Active” each time. Further, the Activity result in data set [4] was “Non-toxic”; in data set [1] it was 14.4%. Moreover, the midpoint of inhibition in data set [6], the IC50, lay at 4.95 µM. The Kd in data set [7] turned out to be 13 µM. Besides, the inhibition entry in data set [8] was “Dose-dependent effect”.

On to `O=C(Nc1cc(Cl)c(O)cc1O)C1(c2ccc(O)cc2)CCC1`, for which the Activity in data set [1] was found to be 17.8%.

`O=C(Nc1cc(Cl)c(O)cc1O)C1(c2cccc(Oc3ccccc3)c2)CCC1`: in data set [1], the Activity worked out at 17.3%.

Consider `O=C(Nc1cc(Cl)c(O)cc1O)C1(c2ccc(Cl)cc2)CCC1`, for which the Activity in data set [1] was 29.2%.

For the compound `O=C(Nc1cc(Cl)c(O)cc1O)C1(c2ccccc2Cl)CCC1`, the Activity in data set [1] is 16.9%.

Take `O=C(Nc1cc(Cl)c(O)cc1O)C1(c2ccc3ccccc3c2)CCC1`: the Activity in data set [1] was found to be 18.4%.

For the compound `O=C(Nc1cc(Cl)c(O)cc1O)C1(c2cccc(O)c2)CCC1`, in data set [1], the Activity is 25.8%.

As to `O=C(Nc1cc(Cl)c(O)cc1O)C1(c2cccc(Br)c2)CCC1`, in data set [1], the Activity worked out at 18.7%.

As to `CCCCc1cccc(C2(C(=O)Nc3cc(Cl)c(O)cc3O)CCC2)c1`, the Activity in data set [1] stood at 18.2%.

In the case of `O=C(Nc1cc(Cl)c(O)cc1O)C1(c2ccccc2Br)CCC1`, in data set [1], the Activity was 21.6%.

As for `O=C(Nc1cc(Cl)c(O)cc1O)C1(c2cccc(C(F)(F)F)c2)CCC1`, the Activity in data set [1] is 29.8%.
